“Also recorded” adds a separate entry of the source.
Assays:
[1] = system: YU2, HXBc2 and HX(YU2 V3) gp120 glycoproteins; test: Direct binding of 3H-labeled BMS-806 to gp120 variants; parameters: species or system HIV-1; settings: all three gp120 glycoproteins
[2] = system: D368A mutant viruses; test: Enhancement of infection of Cf2Th-CCR5 cells, D368A virus; format: cell-based, HIV-1; settings: CD4−CCR5+ target cells; D368A envelope glycoproteins
[3] = system: recombinant HIV-1 with the wild-type HIV-1YU2 envelope glycoproteins; test: Enhancement of infection of CD4-negative Cf2Th-CCR5 cells, w.t. YU2 virus; format: cell-based
[4] = system: viruses with the S375W mutant envelope glycoproteins; test: Enhancement of infection of Cf2Th-CCR5 cells, S375W virus; format: cell-based, HIV-1
[5] = system: viruses with Glu 429 replaced with a lysine residue; test: Enhancement of infection of Cf2Th-CCR5 cells, Glu 429 to lysine virus; format: cell-based, HIV-1; settings: Glu 429 replaced with lysine
[6] = system: viruses with an alanine residue substituted for Glu 429; test: Enhancement of infection of Cf2Th-CCR5 cells, Glu 429 to alanine virus; format: cell-based, HIV-1; settings: Glu 429 replaced with alanine
[7] = system: viruses with the w.t. YU2 envelope glycoproteins; test: Inhibition of infection of Cf2Th-CD4/CCR5 cells, w.t. YU2 virus; format: cell-based, HIV-1; settings: for IC50: read-out: 50% inhibitory concentration (IC50), Cf2Th-CD4/CCR5 cells, w.t. YU2 envelope glycoproteins
How it was run: (§1)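 Cf2Th-CD4/CCR5 cells were seeded at 6×10^3/well 24 h ahead. Luciferase viruses bearing YU2 Env (w.t. or S375A) or control A-MLV Env were premixed with test compound (1 to 100 μM) for 30 min at 37°C, then added to the cells for 48 h at 37°C. Luciferase was read after freeze-thaw lysis. Infection was expressed relative to no compound. IC50 is the mean ± SD of five independent experiments, each run in triplicate.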

[8] = system: Viruses with the S375A envelope glycoproteins; test: Inhibition of infection of Cf2Th-CD4/CCR5 cells, S375A virus; format: cell-based, HIV-1
How it was run: as §1

[9] = biological target: gp120 core-17b complex; test: BIAcore analysis; format: binding, HIV-1; settings: data not shown
[10] = system: viruses containing a chimeric HIV-1 envelope glycoprotein (HX(YU2 V3)); test: Enhancement of infection of Cf2Th-CCR5 cells, HX; format: cell-based
[11] = system: viruses with the KB9 envelope glycoproteins; test: Entry into CD4-negative Cf2Th-CXCR4 cells, KB9 virus; format: cell-based, HIV-1; settings: data not shown
[12] = biological target: gp120 core bound to the 17b antibody; test: Thermodynamic cycle by isothermal titration calorimetry, gp120 core bound to 17b; format: binding, HIV-1
[13] = biological target: HXBc2 gp120 (Human immunodeficiency virus type 1 group M subtype B, UniProt P04578); test: Direct binding of 3H-labeled NBD-556, HXBc2 gp120; parameters: species or system HIV-1
[14] = system: envelope glycoproteins of the laboratory-adapted CXCR4-using (X4) HIV-1 isolate, HXBc2; test: Entry into CD4-negative Cf2Th-CXCR4 cells, HXBc2 virus; format: cell-based; settings: data not shown
[15] = system: viruses with the S375A change; test: Enhancement of infection of Cf2Th-CCR5 cells, S375A virus; format: cell-based, HIV-1; settings: S375A envelope glycoproteins, compared with w.t.

COc1ccnc2[nH]cc(C(=O)C(=O)N3CCN(C(=O)c4ccccc4)C[C@H]3C)c12 [BMS-806]
direct binding of 3H-labeled BMS-806 (in words) [1]: similarly

CC1(C)CC(NC(=O)C(=O)Nc2ccc(Cl)c(F)c2)CC(C)(C)N1 [JRC-II-191]
enhancement of infectivity (in words) [2]: enhanced | enhancement of HIV-1 entry/infection of CCR5+ cells (in words) [3]: most potent stimulation of HIV-1 infection; also recorded: activated HIV-1 infection | enhancement of infection (in words) [4]: did not activate the entry | activation of infection (in words) [5]: eliminated the activation of infection | virus-enhancing activity (in words) [6]: significantly diminished | IC50 [7]: 54 µM | inhibition of HIV-1YU2 infection of cells expressing CD4 and CCR5 (in words) ([7]; specificity versus A-MLV envelope glycoproteins): specifically inhibited | IC50 [8]: 10 to 20 µM

CC1(C)CC(NC(=O)C(=O)Nc2ccc(Cl)cc2)CC(C)(C)N1 [NBD-556]
Kd [9]: 6.6 µM | enhancement of infectivity (in words) [2]: enhanced | enhancement of infection (in words) [10]: dramatically enhanced infection | enhancement of HIV-1 entry/infection of CCR5+ cells (in words) [3]: significant enhancement | enhancement of entry (in words) [11]: did not enhance | enhancement of infection (in words) [4]: not enhanced | Kd ([12]; gp120 core bound to the 17b antibody, isothermal titration calorimetry): 1.5 µM | increase in affinity for the gp120 core bound to the 17b antibody ([12]; versus gp120 core alone): approximately 25 fold | direct binding of 3H-labeled NBD-556 (in words) [13]: only moderately | activation of infection (in words) [5]: eliminated the activation of infection | enhancement of entry (in words) [14]: not functionally enhanced | virus-enhancing activity (in words) [6]: less disruptive | IC50 [7]: 100 µM | IC50 [8]: 10 to 20 µM | enhancement of infection (in words) [15]: greater enhancement

CC1(C)CC(NC(=O)C(=O)Nc2ccc(Br)cc2)CC(C)(C)N1 [NBD-557]
enhancement of infectivity (in words) [2]: not enhanced | enhancement of HIV-1 entry/infection of CCR5+ cells (in words) [3]: comparably to NBD-556 | enhancement of infection (in words) [4]: did not activate the entry | activation of infection (in words) [5]: eliminated the activation of infection | virus-enhancing activity (in words) [6]: significantly diminished

— article PMC2597202 (Structure (London, England : 1993), 2008)
